Measured values published in ChEMBL document CHEMBL1121601, “Synthesis and anxiolytic activity of a series of pyrazino[1,2-a][1,4]benzodiazepine derivatives” (J Med Chem, 1980).
Active and inactive are the calls of the source. The calls are words filed in the database; no cut-off is given here.

Experiments:
[1] = target: GABA-A receptor; anion channel; assay: Displacement of [3H]diazepam from GABA-A receptor in rat synaptosomal membranes; type: cell membranes, Membrane
Procedure, shortened: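 Test agents over a wide concentration range, triplicate tubes per concentration. […] IC50 for inhibition of specific binding read graphically.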

Rattus norvegicus [2] = assay: Ability to reduce the incidence of metrazole-induced seizures in rats (administered perorally or at standard dose of 30 mg/kg ); Inactive; type: functional, organism-based; set-up: dose 30 mg/kg
[3] = Compound was evaluated for in vitro inhibition of histamine activated adenylate cyclase in guinea pig cerebral cortex; type: functional, tissue-based, Cavia porcellus
Procedure, shortened: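 Cell-free vesicle preparation from guinea pig cerebral cortex, preincubated with [³H]adenine to label the endogenous ATP pool as [³H]ATP. Test agents were then assessed for blocking histamine activation of adenylate cyclase.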

Rattus norvegicus [4] = species on record: Rattus norvegicus; assay: Ability to inhibit the uptake of norepinephrine (NE) by crude synaptosomes from rat whole brain; type: functional
Procedure, shortened: (§1)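 Crude synaptosomes from rat whole brain, per Thornberg and Moore with minor changes. Incubated 5 or 15 min with L-[3H]norepinephrine (20 or 21.2 nM unless otherwise specified) or [3H]serotonin (9.2-14 nM unless otherwise specified). Test agents dissolved in ethanol; final ethanol 1% (v/v).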

Rattus norvegicus [5] = species on record: Rattus norvegicus; assay: Ability to inhibit the uptake of serotonin (5-HT) by crude synaptosomes from rat whole brain; type: functional; procedure, shortened: as §1
[6] = target: Tyrosine 3-monooxygenase (Rattus norvegicus) (UniProt P04177); assay: Compound was tested to block the inhibition of tyrosine hydroxylase by apomorphine at 10 uM
Procedure, shortened: (§2)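 Tyrosine hydroxylase in synaptosomes, run essentially per Bronaugh and co-workers. Percent prevention of apomorphine inhibition = (% control activity with compound + Apo − % control with Apo)/(% control with compound alone − % control with Apo) × 100.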

[7] = target: Tyrosine 3-monooxygenase (Rattus norvegicus) (UniProt P04177); assay: Compound was tested to block the inhibition of tyrosine hydroxylase by apomorphine at 1 uM; procedure, shortened: as §2

Chain of Tyrosine 3-monooxygenase (Rattus norvegicus) (P04177 whole entry): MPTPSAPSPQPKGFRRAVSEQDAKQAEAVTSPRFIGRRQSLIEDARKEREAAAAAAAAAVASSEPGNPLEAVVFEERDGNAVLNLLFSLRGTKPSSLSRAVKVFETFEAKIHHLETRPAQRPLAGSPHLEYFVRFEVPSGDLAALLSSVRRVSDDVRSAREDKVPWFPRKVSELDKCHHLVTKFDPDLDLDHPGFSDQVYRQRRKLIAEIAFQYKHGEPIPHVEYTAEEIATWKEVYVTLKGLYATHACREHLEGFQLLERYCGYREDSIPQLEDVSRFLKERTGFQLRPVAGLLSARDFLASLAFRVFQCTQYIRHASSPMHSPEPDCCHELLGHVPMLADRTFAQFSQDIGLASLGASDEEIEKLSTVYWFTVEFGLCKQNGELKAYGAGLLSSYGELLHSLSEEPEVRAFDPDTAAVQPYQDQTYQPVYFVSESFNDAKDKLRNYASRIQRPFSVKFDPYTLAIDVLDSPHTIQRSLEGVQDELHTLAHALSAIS

Row | Compound | IC50 [1] | ED50 (Rattus norvegicus [2]) | IC50 [3] | IC50 (Rattus norvegicus [4]) | IC50 (Rattus norvegicus [5]) | inhibition [6] | inhibition [7]
1 | CC1=NCC2CN(C)CCN2c2ccc(Cl)cc21 (stereo not drawn) | > 100 µM | inactive | 5 µM |  |  |  | 
2 | CN(C)CCCN1c2ccccc2CCc2ccc(Cl)cc21 [CLOMIPRAMINE] |  |  | 4.4 µM | 9.5 µM | 0.75 µM |  | 
3 | CN1CCN2c3ccc(Cl)cc3C(c3ccc(Cl)cc3)=NCC2C1 (stereo not drawn) | > 100 µM | inactive | > 50 µM |  |  | 10% | 
4 | CN1CCN2c3ccc(Cl)cc3C(c3ccccc3Cl)=NCC2C1 (stereo not drawn) | 0.8 µM |  | 30 µM | 30 µM | 45 µM |  | 
5 | CN1CCN2c3ccc(Cl)cc3C(Cc3ccccc3)=NCC2C1 (stereo not drawn) | > 100 µM | inactive | > 50 µM |  |  |  | 
6 | CN1C(=O)CN=C(c2ccccc2)c2cc(Cl)ccc21 |  |  |  |  |  |  | 23%
7 | CN1CCN2c3ccccc3Cc3ccccc3C2C1 (stereo not drawn) [MIANSERIN] |  |  | 0.19 µM | 36 µM | 35 µM |  | 
8 | CN1CCN2c3ccc(Cl)cc3C(c3ccccc3)=NCC2C1 (stereo not drawn) | 9 µM | inactive | 9 µM |  |  |  | 
9 | CNCCCN1c2ccccc2CCc2ccccc21 [DESIPRAMINE] |  |  | 10.5 µM | 0.08 µM | 6.5 µM |  | 
10 | O=C(CCCN1CCC(O)(c2ccc(Cl)cc2)CC1)c1ccc(F)cc1 |  |  |  |  |  |  | 28%
11 | CN1CCN2c3ccc(Cl)c(-c4ccccc4)c3CNCC2C1 (stereo not drawn) | > 100 µM | inactive | > 50 µM |  |  |  | 
12 | CC(=O)N1Cc2c(ccc(Cl)c2-c2ccccc2)N2CCN(C)CC2C1 (stereo not drawn) | > 100 µM | inactive |  |  |  |  | 
